In ChEMBL document CHEMBL1687761:

Legend:
[1] = system: CO/N=C(\C(=O)N[C@@H]1C(=O)N2C(C(=O)[O-])=C(C[N+]3(C)CCCC3)CS[C@H]12)c1csc(N)n1; assay: (§1) Activity of Escherichia coli XL1-Blue wild-type VIM-2 beta-lactamase by spectrophotometer
[2] = system: CC(C)(O/N=C(\C(=O)N[C@@H]1C(=O)N2C(C(=O)[O-])=C(C[n+]3ccccc3)CS[C@H]12)c1csc(N)n1)C(=O)O; assay: as §1
[3] = system: C[C@@H](O)[C@H]1C(=O)N2C(C(=O)O)=C(S[C@@H]3CN[C@H](C(=O)N(C)C)C3)[C@H](C)[C@H]12; assay: as §1
[4] = system: CO/N=C(\C(=O)N[C@@H]1C(=O)N2C(C(=O)O)=C(COC(C)=O)CS[C@H]12)c1csc(N)n1; assay: as §1
[5] = system: C[C@@H](O)[C@H]1C(=O)N2C(C(=O)O)=C(SCCNC=N)C[C@H]12; assay: as §1
[6] = system: CO/N=C(\C(=O)N[C@@H]1C(=O)N2C(C(=O)[O-])=C(C[N+]3(C)CCCC3)CS[C@H]12)c1csc(N)n1; assay: (§2) Ratio of Kcat to Km for Escherichia coli BL21(DE3) wild-type VIM-2 beta-lactamase by spectrophotometer
[7] = system: CO/N=C(\C(=O)N[C@@H]1C(=O)N2C(C(=O)O)=C(COC(C)=O)CS[C@H]12)c1csc(N)n1; assay: as §2
[8] = system: CC(=O)OCC1=C(C(=O)O)N2C(=O)[C@@H](NC(=O)Cc3cccs3)[C@H]2SC1; assay: as §2
[9] = system: C[C@@H](O)[C@H]1C(=O)N2C(C(=O)O)=C(SCCNC=N)C[C@H]12; assay: as §2
[10] = system: CO/N=C(\C(=O)N[C@@H]1C(=O)N2C(C(=O)[O-])=C(C[N+]3(C)CCCC3)CS[C@H]12)c1csc(N)n1; assay: (§3) Activity of Escherichia coli BL21(DE3) wild-type VIM-2 beta-lactamase by spectrophotometer
[11] = system: CC(C)(O/N=C(\C(=O)N[C@@H]1C(=O)N2C(C(=O)[O-])=C(C[n+]3ccccc3)CS[C@H]12)c1csc(N)n1)C(=O)O; assay: as §3
[12] = system: C[C@@H](O)[C@H]1C(=O)N2C(C(=O)O)=C(S[C@@H]3CN[C@H](C(=O)N(C)C)C3)[C@H](C)[C@H]12; assay: as §3
[13] = system: CO/N=C(\C(=O)N[C@@H]1C(=O)N2C(C(=O)O)=C(COC(C)=O)CS[C@H]12)c1csc(N)n1; assay: as §3
[14] = system: C[C@@H](O)[C@H]1C(=O)N2C(C(=O)O)=C(SCCNC=N)C[C@H]12; assay: as §3
[15] = system: CO/N=C(\C(=O)N[C@@H]1C(=O)N2C(C(=O)[O-])=C(C[N+]3(C)CCCC3)CS[C@H]12)c1csc(N)n1; assay: (§4) Ratio of Kcat to Km for Escherichia coli XL1-Blue wild-type VIM-2 beta-lactamase by spectrophotometer
[16] = system: CO[C@@]1(NC(=O)Cc2cccs2)C(=O)N2C(C(=O)O)=C(COC(N)=O)CS[C@@H]21; assay: as §4
[17] = system: CO/N=C(\C(=O)N[C@@H]1C(=O)N2C(C(=O)O)=C(COC(C)=O)CS[C@H]12)c1csc(N)n1; assay: as §4
[18] = system: CC(=O)OCC1=C(C(=O)O)N2C(=O)[C@@H](NC(=O)Cc3cccs3)[C@H]2SC1; assay: as §4
[19] = system: O=C(Cc1cccs1)N[C@@H]1C(=O)N2C(C(=O)O)=C(/C=C/c3ccc([N+](=O)[O-])cc3[N+](=O)[O-])CS[C@H]12; assay: as §4
[20] = system: C[C@@H](O)[C@H]1C(=O)N2C(C(=O)O)=C(SCCNC=N)C[C@H]12; assay: as §4
Escherichia coli [21] = assay: Activity of Escherichia coli XL1-Blue wild-type IMP-1 beta-lactamase by spectrophotometer
Escherichia coli [22] = assay: Ratio of Kcat to Km for Escherichia coli XL1-Blue wild-type IMP-1 beta-lactamase by spectrophotometer
Escherichia coli [23] = assay: Ratio of Kcat to Km for Escherichia coli XL1-Blue IMP-1 W64A mutant beta-lactamase by spectrophotometer
Escherichia coli [24] = assay: Activity of Escherichia coli XL1-Blue IMP-1 W64A mutant beta-lactamase by spectrophotometer
Escherichia coli [25] = assay: Activity of Escherichia coli XL1-Blue VIM-2 A64W mutant beta-lactamase by spectrophotometer
How it was run: (§5)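 Mutant enzyme expressed in E. coli BL21(DE3) in autoinducing ZYP-5052 medium. Purified by anion exchange at pH 7.2, then high-resolution anion exchange at pH 9.2, plus gel filtration in 50 mM HEPES-50 μM ZnSO4 pH 7.5 where needed. Identity confirmed by tryptic peptide mass fingerprint. Steady-state kinetics on β-lactam substrates were run under the conditions used for wild-type VIM-2.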

Escherichia coli [26] = assay: Ratio of Kcat to Km for Escherichia coli XL1-Blue VIM-2 A64W mutant beta-lactamase by spectrophotometer; how it was run: as §5

## Metallo-beta-lactamase (Escherichia coli) (from UniProt Q5U7L7)
[1]
  Km: > 400 µM
  kcat: > 40 s⁻¹
[2]
  Km: 72 µM
[3]
  Km: 2 µM
  kcat: 5 s⁻¹
[4]
  Km: 12 µM
  kcat: 70 s⁻¹
[5]
  Km: 9 µM
  kcat: 34 s⁻¹
[6]
  kcat/Km: 100000 M⁻¹ s⁻¹
[7]
  kcat/Km: 5.8e+06 M⁻¹ s⁻¹
[8]
  kcat/Km: 1.2e+07 M⁻¹ s⁻¹
[9]
  kcat/Km: 3.8e+06 M⁻¹ s⁻¹
[10]
  Km: > 400 µM
  kcat: > 40 s⁻¹
[11]
  Km: 72 µM
[12]
  Km: 2 µM
  kcat: 5 s⁻¹
[13]
  Km: 12 µM
  kcat: 70 s⁻¹
[14]
  Km: 9 µM
  kcat: 34 s⁻¹
[15]
  kcat/Km: 100000 M⁻¹ s⁻¹
[16]
  kcat/Km: 1.2e+06 M⁻¹ s⁻¹
[17]
  kcat/Km: 5.8e+06 M⁻¹ s⁻¹
[18]
  kcat/Km: 1.2e+07 M⁻¹ s⁻¹
[19]
  kcat/Km: 4.3e+07 M⁻¹ s⁻¹
[20]
  kcat/Km: 3.8e+06 M⁻¹ s⁻¹

## CO[C@@]1(NC(=O)Cc2cccs2)C(=O)N2C(C(=O)O)=C(COC(N)=O)CS[C@@H]21
Escherichia coli [21]
  Km: 3 µM
  kcat: 9 s⁻¹
Escherichia coli [22]
  kcat/Km: 3e+06 M⁻¹ s⁻¹
Escherichia coli [23]
  kcat/Km: 900000 M⁻¹ s⁻¹
Escherichia coli [24]
  Km: 45 µM
  kcat: 40 s⁻¹

## CO/N=C(\C(=O)N[C@@H]1C(=O)N2C(C(=O)[O-])=C(C[N+]3(C)CCCC3)CS[C@H]12)c1csc(N)n1
Escherichia coli [25]
  Km: > 400 µM
  kcat: > 50 s⁻¹
Escherichia coli [21]
  Km: 11 µM
  kcat: 7 s⁻¹
Escherichia coli [22]
  kcat/Km: 660000 M⁻¹ s⁻¹
Escherichia coli [26]
  kcat/Km: 120000 M⁻¹ s⁻¹
